This sample holds only a part of the variants without activity.
B1: tRNA (parent)
chain: GUUCCGUUGGCGUAAUGGUAACGCGUCUCCCUCCUAAGGAGAAGACUGCGGGUUCGAGUCCCGUACGGAACG

Variants of: B1
Assay: yeast fitness relative to wild type (ratio to wild type); higher = fitter; tRNA-Arg(CCU), competitive growth, 37 C, YPD
Summary of the method: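 For this measurement, the tRNA-Arg(CCU) gene was varied by chemical synthesis at a 3% per-site mutation rate across 69 sites, and each variant was placed at the native genomic locus in Saccharomyces cerevisiae. The pooled strains went through a 24-hour competition in YPD at 37°C in six parallel replicates, with amplicons from start and end populations read by 100-nucleotide paired-end sequencing. Darwinian fitness relative to wild type followed from the change in each genotype's frequency. Genotypes needed ≥ 100 starting reads, and estimates < 0.5 were set to 0.5.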

| Variant | yeast fitness |
| --- | --- |
| C24A C30U A45G U54C A57U C62U | 0.548 |
| A21C C62G | 0.723 |
| U3C A15C A36C U47A C62G | ≤ 0.5 |
| A20C C22A C27G G51C | ≤ 0.5 |
| U3A C11G U28A G41C G58C | ≤ 0.5 |
| U3C G12A U13C A37C A45U G48C | ≤ 0.5 |
| A40G C46A | 1.04 |
| G48C C49U A70C | 0.592 |
| U2G U26G G44C G58A A65G | ≤ 0.5 |
| G25U A65U | 1.02 |
| G10C A42C A43G | ≤ 0.5 |
| U16A G51A | 0.752 |
| U13A C29U | 0.786 |
| U7G C27A C29U A40U | ≤ 0.5 |
| U3C A15U U16C C34U A43G | ≤ 0.5 |
| G9A A45U U64C | 0.57 |
| U7G C33G G48C U64C | 0.531 |
| C4U G25A U54A | ≤ 0.5 |
| U2A C5G U64A | ≤ 0.5 |
| A20U C27U | 1.05 |
| G6A C31U G63A | 0.582 |

| Variant | yeast fitness |
| --- | --- |
| A21U C30G U32C | ≤ 0.5 |
| U19C C24U A70C | 0.755 |
| C4U G12A U28A A42C | 0.515 |
| U7C G12C U32A G39A C49G | 0.602 |
| C22G A36C U54C C55U C60A C62G A69U | ≤ 0.5 |
| U8C G38C U64A C66U | ≤ 0.5 |
| C4A C33A G39A G51C | 0.657 |
| G39A A70U | 0.915 |
| C4A G17C C22U | ≤ 0.5 |
| G39C C49A G51A | ≤ 0.5 |
| G17A C55A | 0.547 |
| C11G G48C G51C U53C A57U C66U | ≤ 0.5 |
| U19C C46A C60G G67C | ≤ 0.5 |
| G17C C24A A36U G41C | ≤ 0.5 |
| G9C U28C G44C U54C | ≤ 0.5 |
| C4U U19A | 1.04 |
| C4U G39A A42G G63A G67A | ≤ 0.5 |
| C22U A36C C60G | ≤ 0.5 |
| C22A A70U | 1.01 |
| U32G C33G A70G | ≤ 0.5 |
| G12C C33G G44C U54A | ≤ 0.5 |

| Variant | yeast fitness |
| --- | --- |
| C30A A36C G38A | ≤ 0.5 |
| A15G U64C A69C | 0.775 |
| A15C C29U G39C A42U G50U G51C A65U | 0.527 |
| U16C U47A C49A C62U | 0.778 |
| U19C G48C | 0.922 |
| C30U A57U | 0.863 |
| G9A U28C G38A G44A G51C G58C | ≤ 0.5 |
| A15G C29A A36G G39A | ≤ 0.5 |
| C4A C5U A57U U59C | ≤ 0.5 |
| C5A A42C U47A C49A G51U C61U G68A | ≤ 0.5 |
| U2G C27U C46U G58A | 0.662 |
| G17C G23C A43U C49A C66U A70U | 0.603 |
| U35C A43G | 0.783 |
| U32C G41C | 0.931 |
| G58A A69G | 1.15 |
| U8C A15U A20C G23A G50C | ≤ 0.5 |
| U19A C30G | 0.671 |
| C4A C34G C66U | 0.576 |
| C22G U26G G44A C55G G63C | ≤ 0.5 |
| U32C A40U C55G | 0.703 |
| G23A G41C C49G | 0.854 |

| Variant | yeast fitness |
| --- | --- |
| U16A G17A C66G A70U | 0.634 |
| C22U U35A | 0.553 |
| G9A C11A G38C C60G | ≤ 0.5 |
| U32C A42G G63A | 0.556 |
| C30G C33U A45U | 0.57 |
| U8C C22A | 0.932 |
| U13A G48A | 1.03 |
| A36C G48C C62U | ≤ 0.5 |
| C27G A37C G39A A45C A65U | ≤ 0.5 |
| U8C C27U U28G C33G A36G | ≤ 0.5 |
| C24A C62U A70U | 0.543 |
| G41A C61A | 0.742 |
| U3C C29U G58C | 0.58 |
| C29U C31U U54G A65C G67A | 0.549 |
| C30G G41C A57U | ≤ 0.5 |
| C24U G67C | 0.698 |
| A20G A21G C22U | 0.564 |
| U13A A21C C24A G25C C66G | 0.512 |
| C22G A57G C61A | ≤ 0.5 |
| G17C A20C C34A U47A A57U | ≤ 0.5 |
| G12C C22G G23A C55A | ≤ 0.5 |
